Data taken from ChEMBL document CHEMBL4145692, “Discovery of a Locally and Orally Active CXCL12 Neutraligand (LIT-927) with Anti-inflammatory Effect in a Murine Model of Allergic Airway Hypereosinophilia” (J Med Chem, 2018).
Converted amounts (≈) assume the structure as drawn. The source made the active and inactive calls. The calls are words filed in the database; no cut-off is given here.

How the values were obtained:
[1] = molecular target: Stromal cell-derived factor 1 (Homo sapiens, UniProt P48061); assay: Binding affinity to Texas Red-labelled CXCL12 (unknown origin) assessed as inhibition of CXCL12-Texas Red binding to EGFP-labeled human CXCR4 expressed in HEK293 cell membranes pre-incubated for 1 hr by FRET-based binding assay
Sequence of Stromal cell-derived factor 1 (P48061 whole entry): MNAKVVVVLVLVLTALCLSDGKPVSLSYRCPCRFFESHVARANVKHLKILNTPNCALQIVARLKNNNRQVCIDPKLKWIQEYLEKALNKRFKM
How it was run: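 HEK-293 cells stably expressing human EGFP-CXCR4, 10⁶ cells/ml in HEPES buffer pH 7.4 with 0.1% BSA, 21 °C. CXCL12-Texas Red (100 nM) was preincubated 1 h at room temperature with compound or DMSO, then added at t=150 s. FRET read as loss of EGFP emission at 510 nm (excitation 470 nm) up to equilibrium. Ki from dose-response curves.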

[2] = Kinetic solubility in pH 7.4 HEPES-BSA buffer at 5 uM incubated for 24 hrs at 20 degC by HPLC method; format: physicochemical; details: read-out: Kinetic_solubility
How it was run: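 Compound added from 10 mM DMSO stock to 5 μM in pH 7.4 HEPES-BSA buffer (1 g/L BSA), shaken 24 h at 20 °C. After centrifugation, supernatant concentration measured by HPLC against 5 and 10 μM standards.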

[3] = Thermodynamic solubility in pH 7.4 PBS buffer incubated for 24 hrs at 22 degC by HPLC method; format: physicochemical; details: read-out: Therm_solubility
How it was run: (§1)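 Powder dissolved to saturation in pH 7.4 PBS (100 mM sodium phosphate, 150 mM NaCl), or in PBS with 10% Cdx, and shaken 24 h. After centrifugation, supernatant quantified by HPLC against a per-compound calibration line prepared from the DMSO stock.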

[4] = Thermodynamic solubility in pH 7.4 PBS/Cdx buffer incubated for 24 hrs at 22 degC by HPLC method; format: physicochemical; details: read-out: Therm_solubility; how it was run: as §1
[5] = Chemical stability in pH 7.4 PBS buffer assessed as parent compound remaining at 10 uM incubated for 24 hrs by RP-HPLC method; format: physicochemical; details: read-out: Stability
How it was run: (§2)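 Compound diluted from DMSO stock to 10 μM final (1% DMSO) in PBS pH 7.4, or in PBS with 10% w/w (2-hydroxypropyl)-β-cyclodextrin. Sampled at t0, 2, 4, 6 and 24 h and injected directly onto RP-HPLC. Percent remaining relative to t0 from peak area.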

[6] = Chemical stability in pH 7.4 PBS/Cdx buffer assessed as parent compound remaining at 10 uM incubated for 24 hrs by RP-HPLC method; format: physicochemical; details: read-out: Stability; how it was run: as §2
Mus musculus [7] = assay: Inhibition of macrophages infiltration in Balb/c mouse model of 8 day model of allergic eosinophilic airway inflammation at 300 nmol/kg dosed intranasally 2 hrs before ovalbumin challenge by hemocytometry; format: functional, organism-based
Mus musculus [8] = assay: Inhibition of lymphocytes infiltration in Balb/c mouse model of 8 day model of allergic eosinophilic airway inflammation at 300 nmol/kg dosed intranasally 2 hrs before ovalbumin challenge by hemocytometry; format: functional, organism-based
How it was run: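 OVA/alum-sensitized Balb/c mice challenged intranasally with OVA on days 5–7. Compounds at 300 nmol/kg in 10% PBS/Cdx given intranasally 2 h before each challenge. BAL 24 h after the last challenge; eosinophils, neutrophils and lymphocytes counted by hemocytometer and differential cytospin; n=6/group.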

[9] = Stability in presence of GSH assessed as Michael acceptor reactivity by measuring GSH adduct formation after 2 hrs at 37 degC by LC-MS/MS method; format: physicochemical
How it was run: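 Compound 200 μM with 500 μM reduced GSH in methanol/50 mM carbonate buffer pH 8. Aliquots taken at 1 min and 2 h, diluted 1/40, and analysed by LC-MS/MS for GSH-conjugate formation.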

Mus musculus [10] = assay: Anti-inflammatory activity in Balb/c mouse model of hypereosinophilia assessed as inhibition of eosinophil infiltration at 350 umol/kg, ip dosed 2 hrs before allergen challenge; format: functional
How it was run: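 Balb/c mice sensitized with OVA/alum i.p. and challenged intranasally with OVA on 3 consecutive days. Compounds given i.p. 2 h before each challenge: neutraligands 350 μmol/kg in PBS/CMC 1%, AMD3100 12.6 μmol/kg, dexamethasone 2.5 μmol/kg. BAL 24 h after the last challenge; absolute eosinophil counts; mean ± SEM, n=6/group.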

Mus musculus [11] = assay: Toxicity in Balb/c mouse model of hypereosinophilia assessed as reduction in body weight at 12.6 umol/kg, ip dosed daily 2 hrs before allergen challenge for 3 days and measured 24 hrs after last dose; format: organism-based; details: in vivo
How it was run: (§3)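 Same OVA model with i.p. dosing 2 h before each of the three challenges: neutraligands 350 μmol/kg in PBS/CMC 1%, AMD3100 12.6 μmol/kg, dexamethasone 2.5 μmol/kg. Body and spleen weight loss recorded 24 h after three daily administrations; n=6/group.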

Mus musculus [12] = assay: Toxicity in Balb/c mouse model of hypereosinophilia assessed as reduction in spleen weight at 12.6 umol/kg, ip dosed daily 2 hrs before allergen challenge for 3 days and measured 24 hrs after last dose; format: organism-based; details: in vivo; how it was run: as §3
Mus musculus [13] = assay: Toxicity in Balb/c mouse model of hypereosinophilia assessed as reduction in body weight at 350 umol/kg, ip dosed daily 2 hrs before allergen challenge for 3 days and measured 24 hrs after last dose; format: organism-based; set-up: scale not given: the % may be the effect or the level left; details: in vivo; how it was run: as §3
Mus musculus [14] = assay: Toxicity in Balb/c mouse model of hypereosinophilia assessed as reduction in spleen weight at 350 umol/kg, ip dosed daily 2 hrs before allergen challenge for 3 days and measured 24 hrs after last dose; format: organism-based; set-up: scale not given: the % may be the effect or the level left; details: in vivo; how it was run: as §3
Mus musculus [15] = assay: Toxicity in Balb/c mouse model of hypereosinophilia assessed as toxic signs at 350 umol/kg, ip dosed daily 2 hrs before allergen challenge for 10 days and measured 24 hrs after last dose; format: organism-based; details: in vivo
How it was run: (§4)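 Mice given 10 daily administrations at 350 μmol/kg. Monitored for weight loss and for signs of toxicity, including prostration and bristly hair.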

Mus musculus [16] = assay: Toxicity in Balb/c mouse model of hypereosinophilia assessed as prostration at 350 umol/kg, ip dosed daily 2 hrs before allergen challenge for 10 days and measured 24 hrs after last dose; format: organism-based; details: in vivo; how it was run: as §4
Mus musculus [17] = assay: Toxicity in Balb/c mouse model of hypereosinophilia assessed as induction of liver lesions at 350 umol/kg, ip dosed daily 2 hrs before allergen challenge for […] and measured 24 hrs after last dose by Gomori's trichrome staining based histological analysis; format: organism-based; details: in vivo
Mus musculus [18] = assay: Toxicity in Balb/c mouse model of hypereosinophilia assessed as induction of spleen lesions at 350 umol/kg, ip dosed daily 2 hrs before allergen challenge for […] and measured 24 hrs after last dose by Gomori's trichrome staining based histological analysis; format: organism-based; details: in vivo
Mus musculus [19] = assay: Toxicity in Balb/c mouse model of hypereosinophilia assessed as induction of heart lesions at 350 umol/kg, ip dosed daily 2 hrs before allergen challenge for […] and measured 24 hrs after last dose by Gomori's trichrome staining based histological analysis; format: organism-based; details: in vivo
[20] = molecular target: T1, C-C motif chemokine 5 (Homo sapiens) (UniProt P13501); assay: Binding affinity to CCL5 (unknown origin) assessed as inhibition of CCL5-induced increase in intracellular calcium level in EGFP-tagged CCR5 expressing HEK cells at 10 uM
T1 sequence (whole entry): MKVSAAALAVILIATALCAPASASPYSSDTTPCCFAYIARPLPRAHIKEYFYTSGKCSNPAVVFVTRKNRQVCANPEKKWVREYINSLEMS

[21] = molecular target: C-C motif chemokine 2 (Homo sapiens) (UniProt P13500); assay: Binding affinity to CCL2 (unknown origin) assessed as inhibition of CCL2-induced increase in intracellular calcium level in EGFP-tagged CCR2 expressing HEK cells at 10 uM
Sequence of C-C motif chemokine 2 (Homo sapiens) (P13500 24-99 limits assumed): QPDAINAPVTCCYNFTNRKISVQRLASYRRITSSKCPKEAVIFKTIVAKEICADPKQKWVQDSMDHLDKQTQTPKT

Question: With COc1cc(-c2cc(-c3ccc(Cl)cc3)nc(=O)[nH]2)ccc1O as the compound, how does the Ki [1] read?
Answer: 267 nM

Question: What about the solubility kinetic at 24 h, 5 µM [2] of the same compound?
Answer: > 5 µM

Question: And the solubility thermodynamic at 24 h [3]?
Answer: 36.4 µM (≈ 12 µg/mL)

Question: And the solubility thermodynamic at 24 h [4]?
Answer: > 5000 µM

Question: What about the remaining at 24 h, 10 µM [5] of the same compound?
Answer: 100%

Question: And the remaining at 24 h, 10 µM [6]?
Answer: 100%

Question: What about the inhibition (Mus musculus [7]) of the same compound?
Answer: inactive

Question: And the inhibition (Mus musculus [8])?
Answer: inactive

Question: What about the Stability [9] of the same compound?
Answer: Stable

Question: And the inhibition in vivo at 350 µmol/kg (Mus musculus [10])?
Answer: 55%

Question: What about the Activity (Mus musculus [11]) of the same compound?
Answer: Non-Toxic

Question: And the Activity (Mus musculus [12])?
Answer: Non-Toxic

Question: What about the Activity (Mus musculus [13]) of the same compound?
Answer: 0%

Question: What about the Activity (Mus musculus [14]) of the same compound?
Answer: 0%

Question: What about the Activity (Mus musculus [15]) of the same compound?
Answer: Non-Toxic

Question: And the Activity (Mus musculus [16])?
Answer: Non-Toxic

Question: What about the Activity (Mus musculus [17]) of the same compound?
Answer: Non-Toxic

Question: What about the Activity (Mus musculus [18]) of the same compound?
Answer: Non-Toxic

Question: What about the Activity (Mus musculus [19]) of the same compound?
Answer: Non-Toxic

Question: And the inhibition [20]?
Answer: inactive

Question: What about the inhibition [21] of the same compound?
Answer: inactive
